Test results from article PMC7781011 (Journal of Inflammation Research, 2020).
Read-outs that look alike come from different tables or passages of the source.

Key:
[1] = In vitro metabolic stability in activated liver S9 fraction; format: in vitro ADME; conditions: rat liver S9 fraction activated with NADPH, UDPGA, GSH, PAPS; 500 µM
Procedure, shortened: (§1)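 Mouse or rat liver S9 fraction isolated and activated with NADPH, UDPGA, GSH and PAPS before compound addition. Samples taken at 0, 15, 30, 45 and 60 min. Compound extracted with acetonitrile and quantified by reversed-phase HPLC with PDA detection. Percent remaining calculated from peak areas at 0 and 60 min.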

rat mPGES-1 = target: T1, rat mPGES-1 (Rattus norvegicus, UniProt Q9JHF3); experiment: Binding assay using isothermal titration calorimetry
T1 sequence (Q9JHF3 1-153): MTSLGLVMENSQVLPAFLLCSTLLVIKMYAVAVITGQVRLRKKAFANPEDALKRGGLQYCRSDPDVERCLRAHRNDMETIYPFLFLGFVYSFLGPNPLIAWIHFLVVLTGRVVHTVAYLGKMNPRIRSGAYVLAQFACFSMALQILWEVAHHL
Procedure, shortened: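 Rat mPGES-1 isolated from vas deferens and seminal vesicles. Compound (up to 1 mM) and protein (1 mM) dissolved in PBS and degassed. Serial compound injections made into enzyme cell. KD derived by fitting the binding isotherm.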

human COX-2 = target: T2, human COX-2 (Homo sapiens, UniProt P35354); experiment: Circular dichroism, change in secondary structure; conditions: CD, Human COX-2, LFA-9 10 µM
T2 sequence (P35354 18-604): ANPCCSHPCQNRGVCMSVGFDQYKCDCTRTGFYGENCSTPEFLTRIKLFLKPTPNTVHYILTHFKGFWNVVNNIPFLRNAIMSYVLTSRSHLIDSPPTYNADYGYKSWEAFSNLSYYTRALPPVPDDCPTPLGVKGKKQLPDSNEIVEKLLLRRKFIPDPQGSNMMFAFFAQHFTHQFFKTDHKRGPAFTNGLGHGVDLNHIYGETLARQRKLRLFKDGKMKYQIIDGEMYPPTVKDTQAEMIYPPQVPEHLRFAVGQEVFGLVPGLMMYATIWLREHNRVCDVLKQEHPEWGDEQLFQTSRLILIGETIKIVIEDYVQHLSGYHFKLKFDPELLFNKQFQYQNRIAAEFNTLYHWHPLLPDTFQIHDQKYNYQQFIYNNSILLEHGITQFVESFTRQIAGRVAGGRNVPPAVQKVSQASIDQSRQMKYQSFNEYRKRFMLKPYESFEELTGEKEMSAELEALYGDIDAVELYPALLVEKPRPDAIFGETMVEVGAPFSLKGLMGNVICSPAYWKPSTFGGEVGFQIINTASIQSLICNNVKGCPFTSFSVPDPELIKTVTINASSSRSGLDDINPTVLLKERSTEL
Procedure, shortened: (§2)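 Native and compound-treated (0.1–10 µM) enzymes in PBS pH 7.4 at final protein 200 µM. CD spectra corrected by subtracting buffer blanks. Percent change in secondary structure (α-helix, β-sheet) calculated with the CAPITO analysis server.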

[2] = In vitro metabolic stability in activated liver S9 fraction; format: in vitro ADME; conditions: mouse liver S9 fraction activated with NADPH, UDPGA, GSH, PAPS; 500 µM
Procedure, shortened: as §1

human 5-LOX [3] = target: T3, human 5-LOX (Homo sapiens, UniProt P09917); experiment: Binding assay using isothermal titration calorimetry
T3 sequence (P09917 1-674): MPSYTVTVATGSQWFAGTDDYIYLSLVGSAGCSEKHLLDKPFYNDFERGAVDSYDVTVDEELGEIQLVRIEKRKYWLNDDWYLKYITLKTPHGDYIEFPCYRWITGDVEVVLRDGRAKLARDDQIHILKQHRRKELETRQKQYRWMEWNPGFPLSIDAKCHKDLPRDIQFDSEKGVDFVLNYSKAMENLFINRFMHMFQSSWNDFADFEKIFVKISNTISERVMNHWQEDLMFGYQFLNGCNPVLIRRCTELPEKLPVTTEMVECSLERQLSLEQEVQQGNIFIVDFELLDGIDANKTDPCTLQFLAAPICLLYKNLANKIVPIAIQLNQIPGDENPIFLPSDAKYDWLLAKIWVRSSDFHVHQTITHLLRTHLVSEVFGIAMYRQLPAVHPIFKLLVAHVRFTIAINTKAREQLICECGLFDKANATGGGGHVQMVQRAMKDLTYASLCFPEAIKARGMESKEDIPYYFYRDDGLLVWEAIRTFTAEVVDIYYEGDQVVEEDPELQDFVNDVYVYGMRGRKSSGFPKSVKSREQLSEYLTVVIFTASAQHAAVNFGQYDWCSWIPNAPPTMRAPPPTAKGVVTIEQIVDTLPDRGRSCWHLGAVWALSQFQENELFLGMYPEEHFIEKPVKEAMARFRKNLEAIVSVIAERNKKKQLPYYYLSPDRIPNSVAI
Procedure, shortened: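 Serial injections of test compound (up to 1 mM) into enzyme-containing cell at 1 mM protein, both dissolved in PBS and degassed before use. Titration continued until heat signal approached zero at saturation. Isotherm fitted to obtain dissociation constant KD.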

human COX-1 = human COX-1 (Homo sapiens, UniProt P23219); experiment: Circular dichroism, change in secondary structure; conditions: CD, Human COX-1, LFA-9 10 µM
Chain of human COX-1 (P23219 24-599): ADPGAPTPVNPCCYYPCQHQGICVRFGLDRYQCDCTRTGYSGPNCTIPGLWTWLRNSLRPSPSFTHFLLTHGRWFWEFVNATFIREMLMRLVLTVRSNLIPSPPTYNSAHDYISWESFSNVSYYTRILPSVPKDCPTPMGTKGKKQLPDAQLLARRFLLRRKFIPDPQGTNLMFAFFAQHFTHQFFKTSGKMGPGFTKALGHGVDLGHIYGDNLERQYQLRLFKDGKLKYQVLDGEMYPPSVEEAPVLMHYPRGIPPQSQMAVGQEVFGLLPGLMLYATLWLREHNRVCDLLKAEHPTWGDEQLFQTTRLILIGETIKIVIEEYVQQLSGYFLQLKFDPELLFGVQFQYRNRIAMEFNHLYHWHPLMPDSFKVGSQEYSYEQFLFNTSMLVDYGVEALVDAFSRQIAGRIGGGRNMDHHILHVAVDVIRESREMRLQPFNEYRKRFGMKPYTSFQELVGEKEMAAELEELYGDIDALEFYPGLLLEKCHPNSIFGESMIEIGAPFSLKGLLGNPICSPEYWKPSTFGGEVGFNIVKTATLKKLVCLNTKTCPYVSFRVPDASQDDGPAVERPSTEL
Procedure, shortened: as §2

[4] = test system: normal colonocytes of rats; experiment: MTT assay; format: cell-based, rat; conditions: 0.1–100 µM, 24 hours
Procedure, shortened: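 Normal rat colonocytes exposed 24 h to compound (0.1–100 µM), then MTT reagent for 2 h at 37°C. Formazan dissolved in DMSO, absorbance read at 570 nm with 620 nm reference. Three independent experiments, expressed as percent viability.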

human 5-LOX [5] = target: T3, human 5-LOX; experiment: Circular dichroism, change in secondary structure; conditions: CD
Procedure, shortened: as §2

CC1(C)Cc2c(-c3ccccc3)c(-c3ccc(Cl)cc3)c(CC(=O)NCC(=O)O)n2C1 [LFA-9, 2-[[2-[2-(4-chlorophenyl)-6,6-dimethyl-1-phenyl-5,7-dihydropyrrolizin-3-yl]acetyl]amino]acetic acid]
LFA-9 remaining after 60-minutes incubation [1]: 98.3%
Kd (rat mPGES-1): 3.3 µM
Change in Secondary Structure (human COX-2): No change in secondary structure
LFA-9 remaining after 60-minutes incubation [2]: 96.1%
Kd (human 5-LOX [3]): 18 µM
Kd (human 5-LOX [3]; read-out: KD (KD2), ITC, Human 5-LOX, sequential binding sites, second site): 210 µM
Change in Secondary Structure (human COX-1): No change in secondary structure
cytotoxicity to normal rat colonic epithelial cells [4]: no cytotoxicity
unfolding of α-helix of 5-LOX (human 5-LOX [5]; 5-LOX, LFA-9 at 0.1 µM): 8.7%
unfolding of β-sheets of 5-LOX (human 5-LOX [5]; 5-LOX, LFA-9 at 0.1 µM): 1%
Change in Secondary Structure: unfolding in α-helix (human 5-LOX [5]; Human 5-LOX, LFA-9 0.12 µM): 8.7%
Change in Secondary Structure: unfolding in β-sheets (human 5-LOX [5]; Human 5-LOX, LFA-9 0.12 µM): 1%
